M1 antagonist – M1 muscarinic receptor (rat) antagonism; P08482; CHO-M1 cells, Fluo-4 calcium, ACh EC80 antagonist mode; stronger effect = lower value; B-score at 10 µM; 64,000 compounds, 3.4% hits; AID 628;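 active means calcium fluorescence response, raw or row-and-column corrected B-score, differing from the plate sample mean either way at a set confidence level, mostly lower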
SF1 activator – activates the human nuclear receptor SF-1; 65,000 compounds, 1.9% hits; Q13285; CHO-K1 Gal4-SF-1 LBD luciferase reporter; % increase over DMSO SF-1-specific signal; activation, % at 10 µM; AID 522;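 active means activation above the mean activation of all tested compounds plus 3 SD, cut at about 50% in these data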
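Material: Transient Gal4-SF-1 LBD reporter, CHO-K1 | Input: 4,000 cells/well | Dosing: One dose, 10 µM compound, 1% DMSO | Incubation: 20 h compound treatment, 37 °C | Detection: SteadyLite luciferase luminescence | Evaluation: Percent activation relative to DMSO median and mock-transfected background | Benchmarks: DMSO-treated SF-1-transfected cells as negative, DMSO-treated mock-transfected cells lacking SF-1 as background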
S1P3 agonist – S1P3 (human) receptor agonism; Q99500; S1P3 NFAT-BLA reporter cells, FRET ratio; relative to 1 µM S1P, basal subtracted; activation, % at 4.5 µM; 60,000 compounds, 0.1% hits; AID 373;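 active means activation above the screen-wide mean plus 3 SD, cut at about 4.5% in these data, passing the limit was not always enough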
Target sequence (Q99500 whole entry, looked up): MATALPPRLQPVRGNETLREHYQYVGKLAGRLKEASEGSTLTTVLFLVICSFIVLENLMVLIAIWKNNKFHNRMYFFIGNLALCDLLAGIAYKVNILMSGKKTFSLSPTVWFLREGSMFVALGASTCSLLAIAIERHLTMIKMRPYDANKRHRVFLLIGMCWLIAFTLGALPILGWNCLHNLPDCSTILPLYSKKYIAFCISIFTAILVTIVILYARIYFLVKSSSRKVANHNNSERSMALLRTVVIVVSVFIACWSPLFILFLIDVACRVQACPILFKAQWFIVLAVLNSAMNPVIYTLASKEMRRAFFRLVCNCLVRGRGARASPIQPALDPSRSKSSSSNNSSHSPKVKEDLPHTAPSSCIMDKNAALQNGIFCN
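material = human S1P3 NFAT-BLA reporter CHO cells | schedule = 4 h compound at 37 °C, 2 h substrate at RT | measured by = fluorescent BLA substrate, ex 405 nm, em 460/535 nm ratio | controls = 1 µM S1P reference | replication = primary once, confirmation triplicate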
S1P1 ag-PAM – agonists and agonism potentiators of human S1P1 receptor. AID 449. P21453. 56,000 compounds, 0.57% hits. S1P1 CRE-bla cells, forskolin, beta-lactamase FRET, potentiator mode; S1P1 agonist co-added at EC20, 2 nM; 100% = saturating reference agonist, 0% = basal. activation, % at 9.5 µM;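 active means activation above a cutoff set at the mean activation of all tested compounds plus 3 SD, cut at about 54% in these data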;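 further: forskolin at 4 µM as EC80 and the EC20 agonist is SEW2871; 100% = SEW2871 at its EC100 plus forskolin at EC80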
RORA act – RORA (human) activation. CHO-K1 Gal4-RORA LBD luciferase reporter, luminescence; percent increase over mock-subtracted basal signal. activation, % at 10 µM. P35398. 65,000 compounds, 1.5% hits;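 active means activation above the mean of all tested compounds plus 3 SD, cut at about 49% in these data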;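 further: 0% = DMSO-treated RORA cells and 100% = added signal equal to DMSO minus mock-transfected cells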
M1 agonist – M1 muscarinic receptor agonism; CHO-M1 cells, Fluo-4 calcium fluorescence, agonist mode; stronger effect = higher value; B-score at 10 µM; 64,000 compounds, 3% hits; AID 626;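 active means fluorescence rise, raw or as B-score row- and column-corrected plate score, outside the 99.7% band of its plate's samples, either direction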
M1 agonist conf – confirmation of rat M1 muscarinic receptor agonists; CHO-M1 cells, Fluo-4 calcium fluorescence, agonist mode; actives lie on both sides; fluorescence change (max-min) at 10 µM; 1,700 compounds, 19% hits; shares compounds with M1 agonist;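 active means fluorescence change differs from the solvent-only DMSO control mean at a set confidence level in both duplicate runs; inconclusive means differs from solvent-only control mean in just one of two runs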;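 further: an EC20 dose of acetylcholine follows compound addition during the same imaging run; raw fluorescence intensity difference in instrument units with no normalization to controls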
M4 ag counter – rat M4 muscarinic agonism, M1 counter-screen; shares compounds with M1 agonist; CHO M4/Gqi5 cells, Fluo-4 calcium fluorescence, agonist mode; actives lie on both sides; fluorescence change (max-min) at 10 µM; 1,700 compounds, 9% hits; AID 1741;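 active means fluorescence change differing from the plate's solvent-only control wells at 99.7% confidence in both duplicates, whether higher or lower; inconclusive means differs from solvent controls in only one of two duplicates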
An asterisk follows results filed as active; u = inconclusive; x = no result shown. Rows were chosen to be rich in hits. Some 8.8% of all compounds tested hit in one or more screens of this group.

SMILES	M1 antagonist	SF1 activator	S1P3 agonist	S1P1 ag-PAM	RORA act	M1 agonist	M1 agonist conf	M4 ag counter
COc1ccc(S(=O)(=O)Nc2ccccc2C(=O)NCc2ccco2)cc1	-0.13	-11	-2	10	0	3.9*	-2.3	-25
CCc1ccc2[nH]c(=O)c(C(c3nnnn3CC3CCCO3)N3CCN4CCCC4C3)cc2c1 (stereo not given)	-0.027	-11	-1	-3	-16	-0.5	x	x
COc1cccc2cc(C(=O)N(C)C3CCN(C)CC3)c(=O)oc12	-0.021	-4	0	7	-4	-0.9	x	x
Cc1ccc(C)c(NC(=O)c2nnn(Cc3ccccc3)c2N)c1	-0.18	19	-1	33	-6	0.67	x	x
c1ccc(-c2nnc(CSc3nnc(-c4cccs4)o3)o2)cc1	-0.13	6	-1	6	14	-0.017	x	x
Cc1ccc2nc3c(cc(C#N)c(=O)n3CC3CCCO3)c(=O)n2c1 (stereo not given)	0.049	2	2	-19	-9	-1.1	x	x
CCN(CC)S(=O)(=O)c1ccc2oc(SCC3CN=C(c4ccc(OC)cc4)S3)nc2c1 (stereo not given)	-0.81	-40	-2	-1	-9	8.1*	-32*	u
Cc1ccc(C(C)C)c(OCC(=O)Nc2ccccc2N2CCN(C)CC2)c1	-0.22	5	-1	-11	-7	0.8	x	x
Cc1ccc(CSc2nc3c(c(=O)[nH]2)CCC3)cc1	0.68	x	x	x	x	2.3*	28	-5.3
CCCCC(=O)Nc1ccc(C(=O)NCc2ccncc2)cc1	1.3	-4	-1	10	8	19*	u	-49
COc1ccc(NC(=O)C23CCC(C)(C(=O)C2)C3(C)C)cc1 (stereo not given)	-1.5	-1	-1	-19	-8	-0.41	x	x
COc1ccc(S(=O)(=O)C(C#N)c2nc3ccccc3nc2N2CCC(C)CC2)cc1 (stereo not given)	0.9	13	x	x	8	3.9*	u	-43
COc1ccccc1OCC(O)Cn1c(Br)nc2c1c(=O)[nH]c(=O)n2C (stereo not given)	-0.12	16	0	-14	-17	4*	-12	-21
COCC(=O)NC1CCN(C(=O)Nc2ccc(Br)cc2)CC1	-1.4	9	0	-8	-12	-0.15	x	x
COc1cccc2cc(-c3nnc(SCC(=O)Nc4nc(C)cs4)n3C)oc12	0.39	-5	-1	-6	26	3.9*	u	-60
O=C1NC(c2ccco2)Nc2sc3c(c21)CCN(Cc1ccccc1)C3 (stereo not given)	-17*	-9	-1	-45	20	17*	33	21
Cc1ccc(-n2nnnc2SCC(=O)NC(=O)Nc2ccc3c(c2)OCCO3)cc1	1	20	1	-28	21	-0.21	x	x
Cc1cccn2c(=O)c3cc(C(=O)NCc4ccco4)c(=N)n(CCOCCO)c3nc12	-0.94	7	0	-25	-2	12*	107*	u
CCCC(=O)Nc1ccc(C(=O)n2nnc3ccccc32)cc1	0.16	3	-1	2	-4	-1.5	x	x
COc1ccc(C2=NOC(C(=O)N3CCN(c4ccccc4OC)CC3)C2)cc1 (stereo not given)	-1.4	18	-1	-112	-14	2.6*	-15	u
Cc1ccc2occ(C(c3nnnn3C3CCCC3)N3CCN(C(=O)c4ccco4)CC3)c(=O)c2c1 (stereo not given)	-2	-18	-1	9	7	2.7*	u	u
CCCCN1CCCCC1C(=O)Nc1c(C)cc(C)cc1C (stereo not given)	0.012	-10	0	0	-15	-0.36	x	x
O=C(CCSc1ccc(Cl)cc1)N1CCN(c2ncccn2)CC1	0.027	12	0	9	34	0.76	x	x
N#Cc1c(N)sc(=S)c2c1CCCCC2	-0.93	7	-3	13	5	13*	2.2	-10
COC(=O)c1cccc(NC(=O)CSc2nnnn2C)c1	0.6	9	-1	-8	12	-0.39	x	x
SMILES	M1 antagonist	SF1 activator	S1P3 agonist	S1P1 ag-PAM	RORA act	M1 agonist	M1 agonist conf	M4 ag counter
O=C(Nc1nc2n(n1)C(c1ccccc1)C=C(c1ccccc1)N2)c1ccco1 (stereo not given)	-0.31	-11	0	15	-12	19*	44	26
CCCCN(C)C(=O)CS(=O)(=O)Cc1nc(-c2cccc(OC)c2)oc1C	-0.013	0	0	5	10	0.1	x	x
CC(N=c1ccccn1C(=O)Nc1ccc(Cl)cc1)c1ccco1 (stereo not given)	-0.94	35	0	34	41	4*	-30*	u
O=C(NCC(F)(F)F)N1CCOCC1	0.52	-3	-4	-10	-19	0.6	x	x
Cc1ccc(OCc2nnc(SCC(=O)Nc3sc(C)c(C)c3C#N)n2C)cc1	0.05	5	-1	21	10	-0.044	x	x
CCOC(=O)c1cc2c(=O)n3ccccc3nc2n(Cc2ccco2)c1=NC(=O)c1cccnc1	-1	-10	x	x	10	6.2*	146*	7.7
COc1ccccc1NC(=O)CC1C(=O)NCCN1C(=O)Nc1ccc(Cl)c(Cl)c1 (stereo not given)	-0.28	-8	-1	6	8	-2.1*	u	u
CC1CCCCC1NC(=O)CSc1nnc(CN2CCOCC2)n1C (stereo not given)	1	-17	0	-19	-2	13*	-8.8	-14
COc1cc(C2CC(=O)c3c([nH]c(C(=O)OCCOC(C)C)c3C)C2)cc(OC)c1OC (stereo not given)	0.22	-34	-1	30	-25	3.2*	-33*	-20
COc1cccc(-n2c(=O)[nH]cc(C(=O)Nc3ccc(NC(C)=O)cc3)c2=O)c1	-1.2	17	0	-2	-11	-0.54	x	x
CCOc1ccc(C2C(C#N)=C(N)N3C(=C2C#N)Sc2ccccc23)cc1 (stereo not given)	-0.44	18	0	-6	25	9.9*	u	u
COCC(=O)Nc1ccc(N(C)C)cc1	-0.015	12	0	x	11	-2.9*	-33*	-71
O=C(CC1(O)C(=O)N(Cc2ccc3c(c2)OCO3)c2ccccc21)c1ccccc1 (stereo not given)	-0.61	6	0	1	-15	-0.12	x	x

Compound activity: PubChem, several laboratories
